This is one part of a sample in which hits are shown more often than they occur.
Fibroblast inh: blocks proliferation of human lung fibroblasts; viability, % at 10 µM; LL 47 human lung fibroblast viability, ATP luminescence; hits give low values; 1.1% of 85,000 active;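 active = viability at or below 50% in the single dose screen; inactive = viability above 50%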;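 note: compound exposure lasted 72 h before the ATP readout; 100% = median luminescence of untreated cell-only wells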
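Test system: LL 47 human lung fibroblasts; Quantity: 1,150 cells/well; Buffer or medium: IMEM plus 15% FBS; Dosing: tenfold compound dosing solution, DMSO at 0.1%; Timing: overnight cell rest, 72 h compound treatment at 37 °C; Detection: ATP-based CellTiter-Glo luminescent readout; Read-out basis: viability percentage against median untreated-cell control; Controls: cell-only wells, no compound.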
HCT116 PTEN-null: PTEN-deleted cell growth suppression. 1.2% of 140,000 active. viability, % at 10 µM. HCT116 PTEN-null viability, CellTiter-Glo, 60 h; hits give low values;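 active = viability at or below a set limit, 4 SD under the median of all tested compounds, cut at about 3.7% in these data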;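 note: PTEN knockout HCT116 line with beta catenin targeted HCT116 as companion control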
HUVEC inhibit: inhibitors of human endothelial cell proliferation. HUVEC proliferation, CellTiter-Glo luminescence, 72 h; hits give low values. viability, % at 10 µM (by protocol). 1.1% of 86,000 active;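 active = viability at or below 30%; inactive = viability above 30%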;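 note: 100% = median luminescence of DMSO-only cell control wells on each plate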
bCat KO growth: beta-catenin-lacking colon tumor cell growth suppression; HCT116 beta-catenin knockout viability, CellTiter-Glo, 60 h; hits give low values; viability, % at 10 µM; 1.5% of 140,000 active; AID 818;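 active = viability at or under a set limit, the compound median less 4 SD, cut at about 6% in these data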;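 note: 0% = Hyamine 1622 control at 20 µM and 100% = untreated cell control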
H69AR inhibit: blocks growth of human H69AR lung tumor cells | 6% of 85,000 active | H69AR lung tumor viability, ATP luminescence, 72 h; hits give low values | viability, % at 10 µM;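 active = viability at or below 40%; inactive = viability above 40%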;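 note: multidrug resistant small cell line overexpressing MRP-1 efflux transporter; 100% = mean luminescence of untreated control wells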
* marks the source's active call; other numbers are inactive results; x = no result given.

SMILES | Fibroblast inh | HCT116 PTEN-null | HUVEC inhibit | bCat KO growth | H69AR inhibit
CCOC(=O)c1c(C)nc2c(c1-c1cc(OC)ccc1OC)C(=O)c1ccccc1-2 | x | 86.5 | x | 92.2 | x
Cc1cc(C)c2cc(CN(CCO)C(=O)Nc3ccc(F)cc3)c(=O)[nH]c2c1 | 94.5 | 88.6 | 88.0 | 92.8 | 38.1*
Cc1nc2nc(SCC(=O)NCc3ccco3)nn2c(C)c1Cc1c(F)cccc1Cl | 98.3 | 53.4 | 68.0 | 51.2 | 34.9*
O=c1[nH]c2cc3c(cc2cc1CN(CC1CCCO1)S(=O)(=O)c1ccc(Cl)cc1)OCCO3 (centres undefined) | 95.4 | 7.2 | 73.8 | 14.8 | 11.9*
COc1ccc(-n2c(=S)[nH]c3cc(C(=O)NCCCN4CCCC4=O)ccc3c2=O)cc1 | 93.3 | 12.8 | 92.1 | 5.2* | 98.2
O=S1(=O)c2ccccc2N=NN1Cc1ccc(Cl)cc1 | 6.2* | 103.0 | 20.6* | 97.3 | 1.1*
CNC(=O)CN(c1ccc(F)cc1)S(=O)(=O)c1cc(C)ccc1OC | 97.4 | 86.1 | 105.4 | 90.6 | 103.3
Cc1c(C2Nc3ccccc3NC3=C2C(=O)CC(C)(C)C3)cnn1C (centres undefined) | 99.1 | 91.5 | 96.1 | 87.6 | 100.9
COc1ccc(C(=O)N(Cc2ccccc2)Cc2cc3cc4c(cc3[nH]c2=O)OCCO4)cc1 | 41.8* | 95.0 | 28.5* | 98.0 | 17.9*
CCN(CC)c1ccc2cc(C(=O)Nc3ccccn3)c(=O)oc2c1 | 96.2 | 100.3 | 93.6 | 99.4 | 92.8
Cc1c(Br)c([N+](=O)[O-])nn1CC(=O)Nc1c(C)n(C)n(-c2ccccc2)c1=O | x | 97.2 | x | 96.7 | x
CC1CC(C)CN(S(=O)(=O)c2ccc(C(=O)NCCCn3ccnc3)cc2)C1 (centres undefined) | 14.7* | 96.2 | 78.8 | 84.2 | 2.7*
CN1CCN(Cc2nc3ccccc3c(=O)n2Cc2nc(-c3ccc4ccccc4c3)cs2)CC1 | x | 0.7* | x | 0.8* | x
CC(=O)c1c(C)[nH]c(C(=O)Nc2nc(-c3ccc(Cl)cc3)cs2)c1C | x | 66.8 | x | 70.7 | x
CC(C)N=c1scc(-c2ccco2)n1/N=C/c1ccc(O)c(O)c1 | 48.2* | 72.0 | 47.3 | 77.2 | 31.4*
Cc1oc(-c2ccc(Cl)cc2)nc1CN1CCC(C(=O)N2CCc3ccccc3C2)CC1 | 78.2 | 14.6 | 33.8 | 13.6 | 1.3*
CCOc1ccc2[nH]c(=O)c(CN(Cc3cccs3)Cc3nnnn3C(C)(C)C)cc2c1 | 67.1 | 23.5 | 69.0 | 32.8 | 7.3*
CC(=O)Nc1ccc2c(c1)CN(c1cc(C)ccc1C)CO2 | x | 79.4 | x | 87.0 | x
COc1ccc(-c2nc3c(Br)c(N)c(Br)cc3o2)cc1 | 80.3 | 58.1 | 59.6 | 62.3 | 29.1*
O=C(Nc1ccc(F)cc1)Nc1ccc(N2CCCC2)c(S(=O)(=O)Nc2ccccc2Cl)c1 | x | 1.9* | x | 2.8* | x
Cc1nc2ccc(NC(=O)c3cc([N+](=O)[O-])cc([N+](=O)[O-])c3Cl)cc2s1 | x | 87.5 | x | 97.1 | x
CSc1nc(N)nc(SCCS(=O)(=O)c2ccc(Cl)cc2)c1C#N | 87.7 | 30.4 | 71.9 | 35.1 | 2.5*
OCc1ccnc2c(O)cccc12 | x | 2.9* | x | 3.2* | x
CCOC(=O)c1cccc(NC(=O)c2cncc(Br)c2)c1 | x | 94.7 | x | 95.6 | x
Cc1c(C(=O)OCC(C)C)[nH]c2c1C(=O)CC(c1cccs1)C2 (centres undefined) | 51.6 | 15.4 | 44.9 | 12.8 | 20.9*
SMILES | Fibroblast inh | HCT116 PTEN-null | HUVEC inhibit | bCat KO growth | H69AR inhibit
COc1cc(C2C(C#N)=C(N)Oc3cc(N)ccc32)cc(OC)c1OC (centres undefined) | 51.0 | 16.1 | 52.2 | 22.0 | 28.8*
CCCOC(=O)c1ccc(Nc2nc(C)cc(=O)[nH]2)cc1 | 106.3 | 94.5 | 93.7 | 94.4 | 17.1*
CC(C)(C)NC(=O)Cn1c(-c2nonc2N)nc2ccccc21 | 98.8 | 103.0 | 83.5 | 96.4 | 94.4
CCOc1ccc(S(=O)(=O)Nc2cccc(Cl)c2)cc1 | x | x | 55.1 | x | 10.0*
CCn1cc(C(=O)NCc2ccc3c(c2)OCO3)c(=O)c2cc(F)c(N3CCN(C(=O)c4ccco4)CC3)cc21 | 86.0 | 8.2 | 16.1* | 12.2 | 0.1*
N#CCCn1c(SCC(=O)Nc2ccc(N3CCOCC3)cc2)nc2ccccc21 | x | 93.6 | x | 99.3 | x
Cc1ccc(C(=O)Nc2sc(C)c(C)c2C(=O)c2ccccc2)cc1 | x | 83.8 | x | 86.8 | x
CC(=O)OCCNc1cc(SCc2ccco2)c2nonc2c1[N+](=O)[O-] | x | 1.0* | x | 1.1* | x
Cn1c(=O)c2c(ncn2CC(=O)OCC(=O)Nc2cc(Cl)ccc2Cl)n(C)c1=O | x | 87.6 | x | 90.6 | x
C#CCN1C(=O)C(O)(CC(=O)c2cccc(OC)c2)c2ccccc21 (centres undefined) | 101.6 | 19.3 | 92.9 | 33.8 | 19.9*
COC(=O)C1=C(C)NC2=C(C(=O)CCC2)C1c1ccsc1 (centres undefined) | 107.4 | 87.5 | 99.9 | 105.0 | 79.4
Fc1ccc(Br)cc1C1C=C(c2ccc(Br)s2)Nc2ncnn21 (centres undefined) | 56.2 | 88.4 | 52.0 | 90.5 | 29.0*
S=c1[nH]nc(-c2ccc3c(c2)OCO3)n1-c1ccccc1 | x | 93.5 | x | 99.0 | x
O=C(CCc1ccc(S(=O)(=O)NCCc2ccccc2)cc1)NCc1ccco1 | 98.1 | 83.7 | 73.6 | 81.1 | 91.9
CCOC(=O)c1ccc(NC(=O)C2CCCN(S(=O)(=O)c3ccc(F)cc3)C2)cc1 (centres undefined) | 94.3 | 14.2 | 74.0 | 9.2 | 19.5*
CC(=O)[C@H]1CC[C@H]2[C@@H]3CCC4=CC(=O)CC[C@]4(C)[C@H]3CC[C@]12C | 90.0 | 43.8 | 31.8 | 22.4 | 28.9*
CC1(C)Cc2ccccc2C(N/N=C/c2cccc(F)c2)=N1 | x | 91.0 | x | 99.6 | x
O=C(NCc1ccccc1)c1ccc(N2C(=O)C3CCCCC3C2=O)cc1 (centres undefined) | x | 101.3 | x | 102.0 | x
CCOc1ccc(S(=O)(=O)Nc2ccc(F)cc2)c(C)c1C | 98.5 | 64.3 | 80.9 | 68.9 | 67.3
CCn1c(NC(=O)c2cccs2)nc2ccccc21 | 65.1 | 21.3 | 78.7 | 19.6 | 33.1*
O=c1[nH]c(CN2CCc3ccccc3C2)nc2ccccc12 | 82.8 | 110.4 | 81.4 | 91.7 | 86.2
CCNC(=S)N/N=C/c1cccc(C)c1 | x | 103.4 | x | 92.9 | x
COc1ccc(OC)c(-c2cnc(OC(C)(C)C)nc2OC(C)(C)C)c1 | x | 15.7 | x | 14.8 | x
CCc1ccc(OCC(=O)Nc2ccc(-c3cc4ccccc4oc3=O)c(OC)c2)cc1 | x | 73.2 | x | 73.0 | x
CN1CCN(C2=Cc3ccccc3Sc3cc(F)c(Cl)cc32)CC1 | 94.4 | 27.5 | 8.8* | 21.7 | 0.0*
O=C(Nc1ccc(-c2nc3ccccc3o2)c(O)c1)c1cc(-n2cnnc2)ccc1Cl | 98.7 | 61.4 | 94.8 | 82.3 | 21.2*
C=CCn1c(SCc2ccc(C(=O)Nc3ccccc3)cc2)nnc1-c1ccccc1 | x | 97.7 | x | 95.2 | x
Cc1nc([N+](=O)[O-])c(Sc2nc3ccccc3n2C)n1Cc1ccccc1 | x | 1.8* | x | 2.7* | x
CN1c2ccccc2C(C)(C)[C@]12C=Cc1cc(O)ccc1O2 | 87.6 | 30.5 | 49.5 | 29.6 | 8.6*

Assay outcomes deposited in PubChem BioAssay by SRMLSC.
